According to the RNAGym collection of RNA variant scans (doi:10.1126/science.aae0568):
Fewer inactive variants are shown than the library holds.

B1: tRNA (parent)
chain: GUUCCGUUGGCGUAAUGGUAACGCGUCUCCCUCCUAAGGAGAAGACUGCGGGUUCGAGUCCCGUACGGAACG

Variants of: B1
Test: yeast fitness relative to wild type (ratio to wild type); higher = fitter; tRNA-Arg(CCU), competitive growth, 37 C, YPD
Procedure, shortened: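 Genotype frequency changes were the basis for Darwinian fitness relative to wild type. The frequencies came from 100-nucleotide paired-end sequencing of gene amplicons from the start population and each end population of pooled yeast strains with tRNA-Arg(CCU) gene variants at the native locus. Competition ran in YPD at 37°C for 24 hours in six replicates, genotypes needed ≥ 100 starting reads, and estimates < 0.5 were set to 0.5.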

Question: With GUUCCGUCGGCGUAAUGGUAAGGCGUCUCCCUCCUAAGGAGAAGACUGUGGGUUCGAGUCCCACACGGAACG as the variant, how does the yeast fitness read?
Answer: ≤ 0.5

Question: Which yeast fitness does the source give for GUUCCGUCGGCGUAAUGGUAAGGCGUCACCCUGCUAAGGAGAAGACUGCGGGUUCGCGUCCCGUACGGAACG here?
Answer: ≤ 0.5

Question: Which yeast fitness does the source give for GUUCCGUCGGCGUAAUGGUAAUGCGUCUCCUUCCUAAGGAGAAGACUGCGGGUUCGAGUCCCGUACGGAACG here?
Answer: 0.54

Question: With GUUCCGUCGGCGUAAUGGUAACGAGUCUCCCUCCUAAGGAGAAGAGUGCGGCUUCGAGACCCGUACGGAACG as the variant, how does the yeast fitness read?
Answer: ≤ 0.5

Question: With GUUCCGUCGGCGUAAUGGUAACGGGUCUCCCUCCUAAGGAGAAGACUGCGGGUUCGAGUCCCGUACGGAACG as the variant, how does the yeast fitness read?
Answer: 0.576

Question: For GUUCCGUCGGCGUAAUGGUAACGGGUUUCCCUCCUAAGGAGAAGACUGCGGGUUAGAGUCCCGUACGGAACG, which yeast fitness is on record?
Answer: ≤ 0.5

Question: For GUUCCGUCGGCGUAAUGGUAACGGAUCUCCCUCCUAAGGAGAGGACUGCGGGUUCGAGUCCCGUACGGAACG, which yeast fitness is on record?
Answer: ≤ 0.5

Question: For GUUCCGUCGGCGUAAUGGUAACGGGUCUCCCUCCUAACGAGAAGACUGCGGGUUCGAGUCCCGUACGGAACG, which yeast fitness is on record?
Answer: ≤ 0.5

Question: For GUUCCGUCGGCGUAAUGGUAACGGGUCUCCCUCCUAACGAGAAGACUGCGGGUUCGUGUCCCGUACGGAACG, which yeast fitness is on record?
Answer: ≤ 0.5

Question: With GUUCCGUCGGCGUAAUGGUAACGGGUCUCCCUCCUAAGGAGAAGACUGCAGGUUCGAGUCCCGUACGGAACG as the variant, how does the yeast fitness read?
Answer: ≤ 0.5

Question: With GUUCCGUCGGCGUAAUGGUAACGGGUCUCCCUCCUAAGGAGAAGACUGCGGGUUCGAGUCCCGUACUGAACG as the variant, how does the yeast fitness read?
Answer: ≤ 0.5

Question: With GUUCCGUCGGCGUAAUGGUAACGGGCCUCCCUCCUAAGGAGAAGACUGCGGGUUCGAGUCCCGUACGGAACG as the variant, how does the yeast fitness read?
Answer: ≤ 0.5

Question: With GUUCCGUCGGCGUAAUGGUAACGUGUCUCCCUCCUAAGGAGAAGACUGCGGGUUCGAGUCCCGUACGGAACG as the variant, how does the yeast fitness read?
Answer: 0.945

Question: With GUUCCGUCGGCGUAAUGGUAACGUGUCUCCCUCCUAAGGAGAAGGGUGCGGGUUGGAGUCCCGUACGGAACG as the variant, how does the yeast fitness read?
Answer: ≤ 0.5

Question: Which yeast fitness does the source give for GUUCCGUCGGCGUAAUGGUAACGCGUAUCCCUCCUUUGGAGAAGACUGCGGGUUCGAGUCCCGUACGGAACG here?
Answer: ≤ 0.5

Question: Which yeast fitness does the source give for GUUCCGUCGGCGUAAUGGUAACGCGUAUCCCUCCUAAGGAGAAGACUGCGGAUUCGAGUCCCGUACGGAACG here?
Answer: ≤ 0.5

Question: With GUUCCGUCGGCGUAAUGGUAACGCGUGUCCCUCCUAAGGAGCAGACUGCGGGUUCGAGUCCGGUACGGAACG as the variant, how does the yeast fitness read?
Answer: ≤ 0.5

Question: With GUUCCGUCGGCGUAAUGGUAACGCGUGUCCCUCCUAAGGAGAAGACUGCGGGUUCGCGUCCCGUACGGAACG as the variant, how does the yeast fitness read?
Answer: 0.586

Question: With GUUCCGUCGGCGUAAUGGUAACGCGUGUCCCUCCUAAGGAGAAGACUGCGGGUUCGCGUCCCGUACGGAUCG as the variant, how does the yeast fitness read?
Answer: ≤ 0.5

Question: For GUUCCGUCGGCGUAAUGGUAACGCGUGUCGCUCCUAAGGAGAAGAUUGGGGGUUCGAGUCCCGUACGGAACG, which yeast fitness is on record?
Answer: ≤ 0.5

Question: With GUUCCGUCGGCGUAAUGGUAACGCGUGUCCCUCCUAAGGAGAAAACUGCGGGUUCGAGUCCCGUACGGAACG as the variant, how does the yeast fitness read?
Answer: ≤ 0.5

Question: Which yeast fitness does the source give for GUUCCGUCGGCGUAAUGGUAACGCGUUUCCCUCCUCAGCAGAAGACUCCGGGUUCGAGUCCCUUACGGAUCG here?
Answer: ≤ 0.5

Question: For GUUCCGUCGGCGUAAUGGUAACGCGUUUCCCUCCUAAGGAGAAGACUGCGGGUUCGAGUCCCGUACGGAGCG, which yeast fitness is on record?
Answer: 0.738

Question: With GUUCCGUCGGCGUAAUGGUAACGCGUUUCCAUCCUAAGGAGAAGACUGCGGGUUCAAGUCCCGUACGGAACG as the variant, how does the yeast fitness read?
Answer: ≤ 0.5

Question: With GUUCCGUCGGCGUAAUGGUAACGCGUUUCCAUCCUAAGGAGAAGACUGCGGGUUCGAGUCCCGUACGAAACG as the variant, how does the yeast fitness read?
Answer: ≤ 0.5

Question: For GUUCCGUCGGCGUAAUGGUAACGCGUUUCCCUCCUAAGGAGAAGACUGUGGAUUCGAGUACCGUACGGAACG, which yeast fitness is on record?
Answer: ≤ 0.5

Question: For GUUCCGUCGGCGUAAUGGUAACGCGUUUCCCUCCUAAGGAGAAGACUGCGGGUUCGAGUCCGGUACGGAACG, which yeast fitness is on record?
Answer: ≤ 0.5

Question: Which yeast fitness does the source give for GUUCCGUCGGCGUAAUGGUAACGCGUUUCCCUCCUAAGGAGAAGACUGCGGGUUCGAGUCCCGUAUGGUACG here?
Answer: ≤ 0.5

Question: For GUUCCGUCGGCGUAAUGGUAACGCGUUUCCCUCCUAAGGACAAGACUGCGGGUUCGAGUCGCGUACGGAACG, which yeast fitness is on record?
Answer: 0.551

Question: Which yeast fitness does the source give for GUUCCGUCGGCGUAAUGGUAACGCGUUUCCCUCCUAAGGAGAAGACUAUGGGUUCGAGUCCCGUACGGAACG here?
Answer: 0.686

Question: Which yeast fitness does the source give for GUUCCGUCGGCGUAAUGGUAACGCGUUUCCCUCCUAAGGAGAAGACUGCGAGUUCGUGUCCCGUACGGAACG here?
Answer: 0.541

Question: Which yeast fitness does the source give for GUUCCGUCGGCGUAAUGGUAACGCGUUUCCCUCCAAAGGAGAAGACUGCGGGUUCGAGCCCCGUACGGAACG here?
Answer: ≤ 0.5

Question: With GUUCCGUCGGCGUAAUGGUAACGCGUCUACCUCGUGAGGCGAAGACAGCGGGUUCGAGUCCCGUACGGAACG as the variant, how does the yeast fitness read?
Answer: ≤ 0.5

Question: For GUUCCGUCGGCGUAAUGGUAACGCGUCUACCUCGUGAGGCGAAGACAGCGGGUUCGAGUCCGGUACGAAACG, which yeast fitness is on record?
Answer: 0.537

Question: Which yeast fitness does the source give for GUUCCGUCGGCGUAAUGGUAACGCGUCUUCCUCCUAAGGAGAGGACUGCGGGUUCGAGUCCCGUAUGGAACG here?
Answer: ≤ 0.5

Question: For GUUCCGUCGGCGUAAUGGUAACGCGUCUUCCUCCUAACGCGAAGACUGCGGGUUCGAGUCCCGUACGGAACG, which yeast fitness is on record?
Answer: ≤ 0.5

Question: With GUUCCGUCGGCGUAAUGGUAACGCGUCUUCCUCCUAAGCUGAAGACUGCGGGUUCGAGUCCCGUACGGAACG as the variant, how does the yeast fitness read?
Answer: ≤ 0.5
